Calls of active or inactive are those of the source. No cut-off for these calls is given here.
Assays:
Salmonella typhimurium [1] = test: Mutagenicity in Salmonella typhimurium TA98 assessed as mutagenic index at 4 ug/plate by Ames test; assay type: toxicity, organism-based; conditions: salmonella enterica subsp. enterica serovar typhimurium
[2] = Hepatotoxicity against human HepG2 cells assessed as cell viability at 10 uM after 24 hrs by MTT assay relative to control; assay type: toxicity, cell-based; conditions: read-out: Activity
How it was run: (§1)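 HepG2 cells (EMEM, 10% FBS, 37 °C, 5% CO₂) were seeded at 1 × 10⁴ per well and cultured overnight. They were then exposed to increasing compound concentrations for 24 h. MTT reagent was added for 3 h and formazan crystals dissolved before reading. Data are mean ± SD of at least three independent experiments, relative to untreated control.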

Mus musculus [3] = test: Neurotoxicity in albino Carworth Farms No.1 mouse at 100 mg/kg, ip after 0.5 hrs by rotarod test; assay type: toxicity, organism-based; conditions: in vivo
How it was run: (§2)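 Mice (albino Carworth Farms No.1) were dosed i.p. at 30, 100 or 300 mg/kg in 0.5% methylcellulose. They were tested 0.5 and 4 h later on a 1-inch knurled rod rotating at 6 rpm. Neurotoxicity was scored if a mouse could not stay on the rod for at least 1 min in each of three trials. Results are given as animals toxic/animals tested, with deaths noted.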

Salmonella typhimurium [4] = test: Mutagenicity in Salmonella typhimurium TA98 assessed as mutagenic index at 20 ug/plate by Ames test; assay type: toxicity, organism-based; conditions: salmonella enterica subsp. enterica serovar typhimurium
Rattus norvegicus [5] = test: Neurotoxicity in Sprague-Dawley rat at 30 mg/kg, po after 0.5 hrs; assay type: toxicity, organism-based; conditions: in vivo
How it was run: (§3)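 Sprague-Dawley rats were given 30 mg/kg orally in 0.5% methylcellulose. Neurotoxicity was checked at 0.25, 0.5, 1.0, 2.0 and 4 h after dosing. Results are given as number of rats showing neurotoxicity/number tested.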

Salmonella typhimurium [6] = test: Mutagenicity in Salmonella typhimurium TA1535 assessed assessed as mutagenic index at 100 ug/plate by Ames test; assay type: toxicity, organism-based; conditions: salmonella enterica subsp. enterica serovar typhimurium
Rattus norvegicus [7] = test: Anticonvulsant activity in Sprague-Dawley rat assessed as protection against maximal electroshock-induced seizures at 30 mg/kg, po after 2 hrs; assay type: functional, organism-based
How it was run: (§4)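 Sprague-Dawley rats were given 30 mg/kg p.o. in 0.5% methylcellulose. Maximal electroshock was applied at 0.25, 0.5, 1.0, 2.0 and 4 h after dosing. Results are reported as number of rats protected / number tested.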

[8] = Hepatotoxicity against human HepG2 cells assessed as cell viability at 50 uM after 24 hrs by MTT assay relative to control
[9] = Hepatotoxicity against human HepG2 cells assessed as cell viability at 25 uM after 24 hrs by MTT assay relative to control; assay type: toxicity, cell-based; conditions: read-out: Activity; how it was run: as §1
[10] = Protection index, ratio of TD50 for neurotoxicity in po dosed Sprague-Dawley rat to ED50 for anticonvulsant activity in po dosed Sprague-Dawley rat assessed as maximal electroshock-induced seizures; assay type: toxicity, organism-based; conditions: in vivo
Rattus norvegicus [11] = test: Anticonvulsant activity in Sprague-Dawley rat assessed as protection against maximal electroshock-induced seizures at 30 mg/kg, po after 0.25 hrs; assay type: functional, organism-based; how it was run: as §4
Salmonella typhimurium [12] = test: Mutagenicity in Salmonella typhimurium TA1535 assessed as assessed as mutagenic index at 20 ug/plate by Ames test; assay type: toxicity, organism-based; conditions: salmonella enterica subsp. enterica serovar typhimurium
How it was run: (§5)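 Ames preincubation test. Strain culture was grown 12 h at 37 °C in nutrient broth, then mixed with compound in DMSO (final 4, 20, 100, 500, 1000 per plate) and buffer in top agar with trace histidine. This was plated on glucose minimal agar for 48 h at 37 °C. Mutagenic index = revertants with compound / DMSO control revertants, from three independent repeats.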

Mus musculus [13] = test: Anticonvulsant activity in albino Carworth Farms No.1 mouse assessed as protection against maximal electroshock-induced seizures at 30 mg/kg, ip after 4 hrs; assay type: functional, organism-based
How it was run: (§6)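 Mouse i.p. screen in Carworth Farms No.1 albino mice at 30, 100 or 300 mg/kg in 0.5% methylcellulose. Testing was at 0.5 and 4 h after injection, by maximal electroshock or by subcutaneous pentetrazol challenge. Scoring was number protected / number used.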

Mus musculus [14] = test: Anticonvulsant activity in albino Carworth Farms No.1 mouse assessed as protection against subcutaneous dosed pentetrazol-induced seizures at 30 mg/kg, ip after 4 hrs; assay type: functional, organism-based; how it was run: as §6
Salmonella typhimurium [15] = test: Mutagenicity in Salmonella typhimurium TA100 assessed as number of revertants at 500 ug/plate by Ames test (reference value: 77 +/-4); assay type: toxicity, organism-based; conditions: salmonella enterica subsp. enterica serovar typhimurium
How it was run: (§7)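 Salmonella TA100 preincubation Ames assay: overnight-type 12 h broth culture at 37 °C, compound in DMSO at final 4–1000 per plate, top agar with trace histidine, glucose minimal agar, 48 h at 37 °C. Revertant colonies per plate were counted, with a DMSO negative control and a sodium azide positive control. Three independent repetitions were run.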

Rattus norvegicus [16] = test: Anticonvulsant activity in Sprague-Dawley rat assessed as protection against maximal electroshock-induced seizures at 30 mg/kg, po after 0.5 hrs; assay type: functional, organism-based; how it was run: as §4
Salmonella typhimurium [17] = test: Mutagenicity in Salmonella typhimurium TA1535 assessed as number of revertants at 1000 ug/plate by Ames test (reference value: 10 +/- 3); assay type: toxicity, organism-based; conditions: salmonella enterica subsp. enterica serovar typhimurium
Rattus norvegicus [18] = test: Neurotoxicity in Sprague-Dawley rat at 30 mg/kg, po after 0.25 hrs; assay type: toxicity, organism-based; conditions: in vivo; how it was run: as §3
Mus musculus [19] = test: Anticonvulsant activity in albino Carworth Farms No.1 mouse assessed as protection against 6-Hz electroshock-induced seizures at 100 mg/kg, ip after 2 hrs; assay type: functional, organism-based
How it was run: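 Carworth Farms No.1 albino mice were dosed i.p. at 100 mg/kg (0.5% methylcellulose solution or suspension). 6-Hz seizures were induced at 32 mA at 0.25, 0.5, 1.0, 2.0 and 4 h after injection. Results are given as animals protected / animals tested.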

Mus musculus [20] = test: Anticonvulsant activity in albino Carworth Farms No.1 mouse assessed as protection against maximal electroshock-induced seizures at 100 mg/kg, ip after 4 hrs; assay type: functional, organism-based; how it was run: as §6
Mus musculus [21] = test: Anticonvulsant activity in albino Carworth Farms No.1 mouse assessed as protection against subcutaneous dosed pentetrazol-induced seizures at 100 mg/kg, ip after 0.5 hrs; assay type: functional, organism-based; how it was run: as §6
Salmonella typhimurium [22] = test: Mutagenicity in Salmonella typhimurium TA98 assessed as mutagenic index at 500 ug/plate by Ames test; assay type: toxicity, organism-based; conditions: salmonella enterica subsp. enterica serovar typhimurium
Salmonella typhimurium [23] = test: Mutagenicity in Salmonella typhimurium TA100 assessed as mutagenic index at 500 ug/plate by Ames test; assay type: toxicity, organism-based; conditions: salmonella enterica subsp. enterica serovar typhimurium; how it was run: as §5
Salmonella typhimurium [24] = test: Mutagenicity in Salmonella typhimurium TA98 assessed as mutagenic index at 100 ug/plate by Ames test; assay type: toxicity, organism-based; conditions: salmonella enterica subsp. enterica serovar typhimurium
Mus musculus [25] = test: Anticonvulsant activity in albino Carworth Farms No.1 mouse assessed as protection against maximal electroshock-induced seizures at 100 mg/kg, ip after 0.5 hrs; assay type: functional, organism-based; how it was run: as §6
[26] = Lipophilicity of the compound using 65% methanol in water at 1 mg/ml by RT-TLC analysis; assay type: physicochemical; conditions: buffer
How it was run: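 Reversed-phase TLC with a methanol–water mobile phase at the stated methanol content (v/v). Compounds were spotted from 1 mg/mL methanol solutions after 1 h chamber saturation and located under UV light. Rf was measured and RM = log(1/Rf − 1) calculated.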

Mus musculus [27] = test: Neurotoxicity in albino Carworth Farms No.1 mouse at 30 mg/kg, ip after 0.5 hrs by rotarod test; assay type: toxicity, organism-based; conditions: in vivo; how it was run: as §2
Salmonella typhimurium [28] = test: Mutagenicity in Salmonella typhimurium TA100 assessed as number of revertants at 1000 ug/plate by Ames test (reference value: 77 +/-4); assay type: toxicity, organism-based; conditions: salmonella enterica subsp. enterica serovar typhimurium; how it was run: as §7
Mus musculus [29] = test: Anticonvulsant activity in albino Carworth Farms No.1 mouse assessed as protection against subcutaneous dosed pentetrazol-induced seizures at 300 mg/kg, ip after 0.5 hrs; assay type: functional, organism-based; how it was run: as §6
Salmonella typhimurium [30] = test: Mutagenicity in Salmonella typhimurium TA98 assessed as mutagenic index at 1000 ug/plate by Ames test; assay type: toxicity, organism-based; conditions: salmonella enterica subsp. enterica serovar typhimurium

| Structure (SMILES) | Activity_index (Salmonella typhimurium [1]) | viability at 24 h, 10 µM [2] [%] | Activity (Mus musculus [3]) | Activity_index (Salmonella typhimurium [4]) | Activity (Rattus norvegicus [5]) | Activity_index (Salmonella typhimurium [6]) | Activity (Rattus norvegicus [7]) | viability at 24 h, 50 µM [8] [%] | viability at 24 h, 25 µM [9] [%] | Activity (Rattus norvegicus [11]) | Activity_index (Salmonella typhimurium [12]) | Activity (Mus musculus [13]) | Activity (Mus musculus [14]) | Activity (Salmonella typhimurium [15]) | Activity (Salmonella typhimurium [17]) | Activity (Rattus norvegicus [18]) | Activity (Mus musculus [19]) | Activity (Mus musculus [20]) | Activity (Mus musculus [21]) | Activity_index (Salmonella typhimurium [22]) | further results |
| --- | --- | --- | --- | --- | --- | --- | --- | --- | --- | --- | --- | --- | --- | --- | --- | --- | --- | --- | --- | --- | --- |
| CC(CO)NC(=O)/C=C/c1ccccc1 (racemic) | 0.9 | 97.1 | Non-toxic | 0.9 | Non-toxic | 0.5 | inactive | 95 | 96.6 | inactive | 0.6 | inactive | inactive | 65 | 6 | Non-toxic | inactive | inactive | inactive | 1 | selectivity ratio [10]: > 8.1; Activity (Rattus norvegicus [16]): inactive; Activity_index (Salmonella typhimurium [23]): 0.8; Activity_index (Salmonella typhimurium [24]): 0.9; Activity (Mus musculus [25]): Active; Rm [26]: -0.03; Activity (Mus musculus [27]): Non-toxic; Activity (Salmonella typhimurium [28]): 67; Activity (Mus musculus [29]): Active; Activity_index (Salmonella typhimurium [30]): 0.8 |
| CC(O)CNC(=O)/C=C/c1ccccc1 (racemic) | 1.1 | 97.3 | Non-toxic | 1 | Non-toxic | 1.2 | inactive | 92.6 | 92.5 | inactive | 1.3 | inactive | inactive | 65 | 14 | Non-toxic | inactive | inactive | inactive | 0.9 | selectivity ratio [10]: > 11; Activity (Rattus norvegicus [16]): inactive; Activity_index (Salmonella typhimurium [23]): 0.8; Activity_index (Salmonella typhimurium [24]): 0.9; Activity (Mus musculus [25]): inactive; Rm [26]: 0.02; Activity (Mus musculus [27]): Non-toxic; Activity (Salmonella typhimurium [28]): 73; Activity (Mus musculus [29]): Active; Activity_index (Salmonella typhimurium [30]): 1 |
| CCC(O)CNC(=O)/C=C/c1ccccc1 (racemic) | 0.9 | 94.5 | Non-toxic | 0.9 | Non-toxic | 0.5 | inactive | 89.4 | 91.2 | Active | 1.4 | inactive | inactive | 60 | 6 | Non-toxic | inactive | inactive | inactive | 0.7 | selectivity ratio [10]: > 12.1; Activity_index (Salmonella typhimurium [23]): 0.8; Activity_index (Salmonella typhimurium [24]): 0.9; Activity (Mus musculus [25]): inactive; Rm [26]: 0.19; Activity (Mus musculus [27]): Non-toxic; Activity (Salmonella typhimurium [28]): 72; Activity (Mus musculus [29]): Active; Activity_index (Salmonella typhimurium [30]): 1.1 |
| CC(C)C(CO)NC(=O)/C=C/c1ccccc1 (racemic) | 0.9 | 95.2 | Non-toxic | 0.8 | Non-toxic | 0.6 | inactive | 89.1 | 95.7 | inactive | 0.6 | inactive | inactive | 79 | 7 | Non-toxic | inactive | inactive | inactive | 0.8 | Activity (Rattus norvegicus [16]): inactive; Activity_index (Salmonella typhimurium [23]): 1; Activity_index (Salmonella typhimurium [24]): 0.8; Activity (Mus musculus [25]): inactive; Rm [26]: 0.31; Activity (Mus musculus [27]): Non-toxic; Activity (Salmonella typhimurium [28]): 80; Activity (Mus musculus [29]): inactive; Activity_index (Salmonella typhimurium [30]): 0.7 |

— ChEMBL document CHEMBL3739352, “Anticonvulsant activity, crystal structures, and preliminary safety evaluation of N-trans-cinnamoyl derivatives of selected (un)modified aminoalkanols” (Eur J Med Chem, 2016)
